We go through twelve compounds from PMC9753112 (ACS Omega, 2022).

The test system of data set [1] is MCF-7 cells. As to conditions: read-out: IC50 (MCF-7 cells); cytotoxic action ref 32; cited from earlier work.
Data set [2] has as its system HepG2 cells. Put plainly: MTT cytotoxicity assay, HepG2 cells. It counts as cell-based. As to conditions: Homo sapiens, HepG2, read-out: IC50 (HepG2). Put shortly:
(§1)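 Cells grown in medium with 10% FBS and 1% penicillin-streptomycin under CO2 at 37 °C and seeded at 5 × 10^4 per well. They were exposed to the test compound at 0.01, 0.1, 1, 10 and 100 μM, and viability was read by MTT absorbance as percent of control. IC50 came from dose-response curves, averaged over three independent trials.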

Data set [3] concerns MCF-7 cells. Put plainly: MTT cytotoxicity assay, MCF-7 cells. In kind it is cell-based. As to conditions: for IC50: Homo sapiens; for cytotoxicity in words: against MCF-7 and HepG2 cells. In outline:
as §1

In data set [4] the test system is solid Ehrlich carcinoma cells. Put plainly: In vivo solid Ehrlich carcinoma.
For another data set, the target named is EGFR (Homo sapiens, UniProt P00533). Description: EGFR enzyme inhibition. In kind it is biochemical.
EGFR, sequence (P00533 25-1210): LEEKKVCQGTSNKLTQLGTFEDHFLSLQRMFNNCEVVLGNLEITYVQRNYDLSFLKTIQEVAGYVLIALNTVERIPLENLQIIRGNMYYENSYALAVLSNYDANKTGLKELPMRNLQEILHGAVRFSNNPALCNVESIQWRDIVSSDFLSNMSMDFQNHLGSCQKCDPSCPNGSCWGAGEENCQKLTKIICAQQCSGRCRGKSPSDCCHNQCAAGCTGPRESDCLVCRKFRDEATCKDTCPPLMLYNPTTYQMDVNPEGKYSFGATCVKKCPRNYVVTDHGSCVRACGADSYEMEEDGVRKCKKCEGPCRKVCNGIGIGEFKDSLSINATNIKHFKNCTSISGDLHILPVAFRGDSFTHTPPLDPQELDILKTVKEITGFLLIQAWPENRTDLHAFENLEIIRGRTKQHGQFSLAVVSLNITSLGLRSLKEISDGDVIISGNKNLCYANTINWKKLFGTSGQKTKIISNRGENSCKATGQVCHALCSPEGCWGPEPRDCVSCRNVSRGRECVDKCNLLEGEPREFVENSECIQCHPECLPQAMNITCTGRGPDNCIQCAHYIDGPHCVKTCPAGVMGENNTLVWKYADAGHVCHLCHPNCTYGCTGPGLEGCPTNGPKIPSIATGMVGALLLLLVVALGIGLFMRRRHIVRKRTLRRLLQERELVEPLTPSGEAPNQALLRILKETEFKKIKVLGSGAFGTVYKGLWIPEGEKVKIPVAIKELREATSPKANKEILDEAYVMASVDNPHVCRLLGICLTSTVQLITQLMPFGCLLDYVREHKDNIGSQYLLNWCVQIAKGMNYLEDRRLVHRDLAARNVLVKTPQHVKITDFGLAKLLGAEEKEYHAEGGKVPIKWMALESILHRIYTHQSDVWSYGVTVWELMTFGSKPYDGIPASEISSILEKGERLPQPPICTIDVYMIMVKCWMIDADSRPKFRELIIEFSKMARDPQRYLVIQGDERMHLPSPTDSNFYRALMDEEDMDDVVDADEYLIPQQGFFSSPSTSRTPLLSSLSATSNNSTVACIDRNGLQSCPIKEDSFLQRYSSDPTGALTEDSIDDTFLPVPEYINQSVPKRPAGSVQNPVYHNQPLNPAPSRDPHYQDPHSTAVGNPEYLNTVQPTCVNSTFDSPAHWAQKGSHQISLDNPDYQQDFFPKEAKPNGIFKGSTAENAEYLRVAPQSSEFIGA
The target of the next data set is PARP-1 (Homo sapiens, UniProt P09874). Description: PARP-1 enzyme inhibition. In kind it is biochemical.
PARP-1, sequence (P09874 whole entry): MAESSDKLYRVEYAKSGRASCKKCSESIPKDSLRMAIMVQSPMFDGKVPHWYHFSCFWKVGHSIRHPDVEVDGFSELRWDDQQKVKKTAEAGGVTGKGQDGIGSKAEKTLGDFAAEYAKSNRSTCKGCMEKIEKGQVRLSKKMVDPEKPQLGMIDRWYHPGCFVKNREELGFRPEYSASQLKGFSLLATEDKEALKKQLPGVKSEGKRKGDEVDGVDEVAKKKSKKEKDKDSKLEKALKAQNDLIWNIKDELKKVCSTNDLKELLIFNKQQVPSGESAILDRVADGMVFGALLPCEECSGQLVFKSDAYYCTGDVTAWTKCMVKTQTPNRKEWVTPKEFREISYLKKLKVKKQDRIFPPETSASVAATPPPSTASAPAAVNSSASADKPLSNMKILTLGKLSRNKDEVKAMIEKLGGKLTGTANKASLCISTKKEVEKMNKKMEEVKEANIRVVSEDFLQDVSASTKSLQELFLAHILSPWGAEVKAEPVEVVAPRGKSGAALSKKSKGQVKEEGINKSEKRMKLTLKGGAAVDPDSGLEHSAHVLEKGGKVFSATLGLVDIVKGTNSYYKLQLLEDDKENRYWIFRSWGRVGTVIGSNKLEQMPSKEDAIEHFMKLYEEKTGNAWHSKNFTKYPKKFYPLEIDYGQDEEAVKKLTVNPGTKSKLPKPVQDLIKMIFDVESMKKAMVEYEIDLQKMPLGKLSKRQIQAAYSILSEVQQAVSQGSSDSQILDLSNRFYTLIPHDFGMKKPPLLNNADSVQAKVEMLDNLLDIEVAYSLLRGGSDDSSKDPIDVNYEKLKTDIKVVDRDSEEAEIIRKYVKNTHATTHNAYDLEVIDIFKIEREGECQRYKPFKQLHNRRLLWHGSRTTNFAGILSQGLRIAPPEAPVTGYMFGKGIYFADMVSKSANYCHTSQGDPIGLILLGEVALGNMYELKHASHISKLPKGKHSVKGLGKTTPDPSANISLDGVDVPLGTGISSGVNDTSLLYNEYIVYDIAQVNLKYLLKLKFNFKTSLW
Data set [5] relates to normal cell lines MCF-10A and THLE2. Description: MTT assay on normal breast. In kind it is cell-based. In outline: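 Normal breast MCF-10A and normal liver THLE2 cells, cultured with 10% FBS and 1% penicillin-streptomycin under CO2 at 37 °C. They were seeded at 5 × 10^4 per well and treated with the test compound at 0.01–100 μM. MTT absorbance gave percent viability versus untreated control.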
For orientation: Tetrazolium assays rely on reduction of a dye to a coloured formazan, in cell work by metabolically active cells.

Data set [6] relates to MCF-7 cells. Put plainly: Cell cycle analysis. In kind it is cell-based. In outline: (§2)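 DNA content of untreated and treated cells was measured by flow cytometry as histograms. The percentage of cells in each cycle phase was compared before and after 48 h exposure.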
Data set [7] relates to HepG2 cells. Description: Cell cycle analysis. It counts as cell-based. Put shortly:
as §2

For data set [8], the system named is MCF-7 cells. Description: Annexin V/PI apoptosis-necrosis assessment, MCF-7. In kind it is cell-based. Particulars: MCF-7, IC50 dose, 48 h.
Data set [9] concerns HepG2 cells. Description: Annexin V/PI apoptosis-necrosis assessment, HepG2. In kind it is cell-based. Particulars: HepG2, IC50 dose, 48 h.
A further data set relates to MCF-7. Particulars: antiproliferative activity ref 29; cited from earlier work.
In the next data set the test system is HEPG-2. Particulars: antiproliferative activity ref 29; cited from earlier work.
Where [10] appears, read: SEC-bearing mice, 5 mg/kg BW IP, seven doses, mean ± SD n = 6.
Setting [11] is: SEC-bearing mice, 5 mg/kg BW IP, seven doses, mean ± SD n = 6, 5 mg/kg.
Setting [12] is: SEC-bearing mice, after treatment.

Molecules are shown by their SMILES. ≈ marks a conversion by molar mass, not a printed value. Where “and” joins values, the source holds several entries; their conditions need not be identical. Identical values can stand only once. Entries after “also recorded” stand apart in the source; their conditions may differ. Like-named read-outs stand apart in the source and are kept apart here.

One may read the IC50 as the concentration needed to halve the response being measured. `CNC(=O)c1cc(Oc2ccc(NC(=O)Nc3ccc(Cl)c(C(F)(F)F)c3)cc2)ccn1` [Sorafenib]: the IC50 in the data set on MCF-7 cells [1] is 2130 nM.

For `C#Cc1cccc(Nc2ncnc3cc(OCCOC)c(OCCOC)cc23)c1` [Erlotinib, reference compound], the IC50 in the data set on HepG2 cells [2] turned out to be 2.91 µM. Moreover, the IC50 in the data set with MCF-7 cells [3] (MCF7, read-out: IC50 (MCF-7)) came out at 2.51 µM. In [4] (setting [10]), this compound came in with a total protein of 6.2 ± 0.47 g/dL and a tumor volume of 114.6 ± 12.5 mm^3. The tumor weight in data set [4] (setting [11]) was 69.3 mg and 69.3 ± 2.19 mg.

In general, inhibition refers to the share of the control response that was lost under treatment. Consider `OCCSc1nnc(-c2cc3ccccc3[nH]2)n1-c1ccc(Cl)cc1` [12b, 4-(4-Chlorophenyl)-3-(2-hydroxyeth-1-ylsulfanyl)-5-(1H-indol-2-yl)-1,2,4-triazole], for which the IC50 came to 3.21 µM in the data set with HepG2 cells [2]; 78.1 nM at EGFR; 2.13 nM at PARP-1; 2.67 µM in the data set on MCF-7 cells [3] (MCF7, read-out: IC50 (MCF-7)). Further, the inhibition at 100 µM in data set [5] (read-out: cell inhibition) was 80%. For the same compound, the cytotoxicity in words entry with MCF-7 cells [3] is recorded as “potent cytotoxicity”.

In the case of `CC(O)CSc1nnc(-c2cc3ccccc3[nH]2)n1-c1ccc(Cl)cc1` (stereo not drawn) [13b, 4-(4-Chlorophenyl)-3-(2-hydroxyprop-1-ylsulfanyl)-5-(1H-indol-2-yl)-1,2,4-triazole], the IC50 in the data set on HepG2 cells [2] was determined as 0.32 µM. The “cell cycle arrest phase” value in the data set on MCF-7 cells [6] (MCF-7) is “arrested cell division at the G2/M phase”. Besides, the “%DIP G2/M” value in the data set with MCF-7 cells [6] (MCF-7, 1.07 μM, 48 h) is reported as 26.4%. Also, the “cell cycle arrest phase” value with HepG2 cells [7] (HepG2) was “arrested cell division at the S phase”. Further, in the data set with HepG2 cells [7] (HepG2, 0.32 μM, 48 h), the “%DIP S” value came to 45.21%. The compound also returned an IC50 against EGFR of 62.4 nM. Moreover, the IC50 against PARP-1 was found to be 1.24 nM. Moreover, in data set [5] (normal cells), the “toxicity to healthy cells” value is “no toxicity to healthy cells”. In the data set on MCF-7 cells [8], the early apoptosis is 10.6%; the late apoptosis was 16.9%; the necrosis-mediated cell death was found to be 5.06%; the “necrosis-mediated cell death, fold increase” value is 4.18 fold. Further, in the data set with MCF-7 cells [8], the “total apoptotic cell death” value came to 27.63% and the “total apoptotic cell death, fold vs control” value was 26 fold. In the data set on MCF-7 cells [3] (MCF7, read-out: IC50 (MCF-7)), the IC50 was 1.07 µM. In addition, the cytotoxicity in words result with MCF-7 cells [3] is on record as “potent cytotoxicity”. Further, in the data set on HepG2 cells [9], the early apoptosis is 23.61%; the late apoptosis is recorded as 9.34%; the necrosis-induced cell death is recorded as 6.01%; the “necrosis-induced cell death, fold increase” value came out at 6.1 fold. Moreover, in the data set with HepG2 cells [9], the “total apoptotic cell death” value was found to be 32.95% and the “total apoptotic cell death, fold increase” value came out at 34.68 fold. Besides, the “histopathological examination of liver tissues” value in data set [4] (SEC-bearing mice treated) is “improvement in liver tissues and retained them near normal; also recorded: Mild hydropic degeneration of hepatocytes”. This compound yielded a tumor volume in data set [4] (setting [10]) of 129.6 ± 13.6 mm^3. Further, in data set [4] (setting [11]), the Hb turned out to be 7.29 g/dL; the total protein is 5.6 g/dL and 5.6 ± 0.39 g/dL; the tumor weight is 74.6 mg and 74.6 ± 2.79 mg. For the same compound, in [4] (SEC-bearing mice, 5 mg/kg BW IP, seven doses, 5 mg/kg), the “tumor inhibition ratio (TIR%)” value is 66.7% and 66.7 ± 1.06%. Further, in data set [4] (setting [12]), the “ALT” value stood at 50.6 U/L, the “AST” value is reported as 60.3 U/L and the “WBC” value is 4360 L⁻¹.

For `OCCSc1nnc(-c2cc3ccccc3[nH]2)n1-c1ccccc1` [12a, 3-(2-Hydroxyeth-1-ylsulfanyl)-5-(1H-indol-2-yl)-4-phenyl-1,2,4-triazole], the 50% inhibitory concentration (IC50) in the data set with HepG2 cells [2] was 16.3 µM; with MCF-7 cells [3] (MCF7, read-out: IC50 (MCF-7)), 12.1 µM; in the data set with MCF-7 cells [3] (MCF7, read-out: IC50 range) it was 6.21 to 16.3 µM. The cytotoxicity in words entry in the data set on MCF-7 cells [3] is reported as “moderate activity”.

Regarding `COc1cccc2c1C(=O)c1c(O)c3c(c(O)c1C2=O)C[C@@](O)(C(=O)CO)C[C@@H]3O[C@H]1C[C@H](N)[C@H](O)[C@H](C)O1` [doxorubicin], the “IC50 (MCF-7)” value in the data set on MCF-7 was 4.0 µg/mL (≈ 7.36 µM). Moreover, the “IC50 (HEPG-2)” value in the data set on HEPG-2 is 4.0 µg/mL (≈ 7.36 µM).

Regarding `c1ccc(CSc2nc(-c3cc4ccccc4[nH]3)n[nH]2)cc1` [I, 3-Benzylsulfanyl-5-(1H-indol-2-yl)-2H-1,2,4-triazole], in the data set on MCF-7, the “IC50 (MCF-7)” value was 4.53 µg/mL (≈ 14.8 µM). Moreover, the “IC50 (HEPG-2)” value in the data set on HEPG-2 was 3.58 µg/mL (≈ 11.7 µM).

Regarding `S=c1[nH]nc(-c2cc3ccccc3[nH]2)n1-c1ccccc1` [3a, 5-(1H-Indol-2-yl)-4-phenyl-1,2,4-triazole-3(4H)-thione], in the data set on HepG2 cells [2], the IC50 is 7.39 µM.

In the case of `O=c1[nH]cc(F)c(=O)[nH]1` [5-FU, reference compound], the “tumor inhibition ratio (TIR%)” value in data set [4] (SEC-bearing mice, 5 mg/kg BW IP, seven doses) is listed as 65.7%. Also, the tumor volume in data set [4] (setting [10]) was 114 mm^3.

Take `CC(O)CSc1nnc(-c2cc3ccccc3[nH]2)n1-c1ccccc1` (stereo not drawn) [13a, 3-(2-Hydroxyprop-1-ylsulfanyl)-5-(1H-indol-2-yl)-4-phenyl-1,2,4-triazole]: the IC50 was 8.91 µM in the data set with HepG2 cells [2]; 140 nM against EGFR; 21.6 nM at PARP-1; 6.21 µM in the data set on MCF-7 cells [3] (MCF7, read-out: IC50 (MCF-7)); 6.21 to 16.3 µM in the data set on MCF-7 cells [3] (MCF7, read-out: IC50 range). Also, the cytotoxicity in words entry in the data set on MCF-7 cells [3] was “moderate activity”.

Take `S=c1[nH]nc(-c2cc3ccccc3[nH]2)n1-c1ccc(Cl)cc1` [3b, 4-(4-Chlorophenyl)-5-(1H-indol-2-yl)-2H-1,2,4-triazole-3(4H)-thione]: the IC50 in the data set on HepG2 cells [2] turned out to be 17.2 µM; with MCF-7 cells [3] (MCF7, read-out: IC50 (MCF-7)), 14.2 µM.

As to `O=C(NNC(=S)Nc1ccccc1)c1cc2ccccc2[nH]1` [2a, 1-(1H-Indol-2-yl-carbonyl)-4-Phenyl-thiosemicarbazide], the IC50 with HepG2 cells [2] was 12.4 µM.
